Data set [1] is described as follows: Selectivity index, ratio of CC50 for human TZM-bl cells to EC50 for R5-tropic HIV1 subtype B BaL infected in human TZM-bl cells. It is filed as toxicity, cell-based. Particulars: for selectivity ratio: TZM-bl cells, read-out: Selectivity Index.
Data set [2] has as its system Human immunodeficiency virus 1. Put plainly: Antiviral activity against R5-tropic HIV1 subtype B BaL infected in human TZM-bl cells assessed as viral inhibition pre-incubated for 30 mins prior to infection measured after 48 hrs by luciferase assay. It is filed as functional, organism-based. A digest of the protocol: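 TZM-bl cells (10^4/well at 10^5 cells/mL, medium with 30 µg/mL DEAE dextran) pre-incubated with serial compound dilutions 30 min at 37 °C, 5% CO2. Then infected with 200 TCID50 HIV-1 BaL and incubated 48 h. Luciferase read-out expressed as % inhibition vs untreated controls. EC50 from non-linear regression. Triplicate wells, ≥3 independent experiments.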

Data set [3] relates to Human immunodeficiency virus 1. Put plainly: Antiviral activity against nevirapine resistant R5-tropic HIV1 subtype C VI829 expressing reverse transcriptase Y181C mutant infected in human TZM-bl cells assessed as viral inhibition pre-incubated for 30 mins prior to infection measured after 48 hrs by luciferase assay. It is filed as functional, organism-based. Particulars: Human immunodeficiency virus 1, VI829, TZM-bl. A digest of the protocol:
(§1)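 TZM-bl cells (10^4 per well, at 10^5 cells/mL in medium with 30μg/mL DEAE dextran) pre-incubated with serial compound dilutions, then infected with 200 TCID50 of resistant HIV-1; luciferase read after 48 h. Inhibition expressed as % of untreated controls; EC50 by non-linear regression. Triplicate wells, at least three independent experiments.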

Data set [4] relates to Human immunodeficiency virus 1. Description: Antiviral activity against HIV1 NL4.3 expressing reverse transcriptase K103N mutant infected in human TZM-bl cells assessed as viral inhibition pre-incubated for 30 mins prior to infection measured after 48 hrs by luciferase assay. In kind it is functional, organism-based. To be noted: Human immunodeficiency virus 1, NL4.3, TZM-bl. Summed up:
as §1

Data set [5] relates to Human immunodeficiency virus 1. Put plainly: Antiviral activity against efavirenz resistant R5-tropic HIV1 subtype C VI829 expressing reverse transcriptase L100I-K103N mutant infected in human TZM-bl cells assessed as viral inhibition pre-incubated for 30 mins prior to infection measured after 48 hrs by luciferase assay. It is filed as functional, organism-based. Particulars: Human immunodeficiency virus 1, VI829, TZM-bl. Summed up: as §1

The test system of data set [6] is Human immunodeficiency virus 1. Put plainly: Antiviral activity against HIV1 NL4.3 expressing reverse transcriptase K103N-Y181C mutant infected in human TZM-bl cells assessed as viral inhibition pre-incubated for 30 mins prior to infection measured after 48 hrs by luciferase assay. Particulars: Human immunodeficiency virus 1, NL4.3, TZM-bl. In kind it is functional, organism-based. Summed up: as §1

The mark [7] stands for this setting: Human immunodeficiency virus 1, BaL, TZM-bl.

SMILES strings stand for the structures.

Turning to `Cc1ccc(Oc2ccc(F)c(Nc3ccc(C#N)cc3)n2)cc1`, the selectivity ratio in data set [1] came out at 390. Besides, in data set [2] (setting [7]), the EC50 came to 260 nM.
As to `Cc1cc(/C=C/C#N)cc(C)c1Nc1ccc(F)c(Nc2ccc(C#N)cc2)n1`, the selectivity ratio in data set [1] was 62500. Further, the “Selectivity Index” value in data set [1] (tzm-bl) came out at 37500. For the same compound, the EC50 in data set [3] was found to be 8.1 nM; in data set [4] it was 7.8 nM; in data set [5] it was 540 nM; in data set [2] (setting [7]), 1.5 nM; in data set [2] (tzm-bl), 1.6 nM; in data set [6] it was 554 nM.
For `Cc1cc(C#N)cc(C)c1Nc1ncc(F)c(Nc2ccc(C#N)cc2)n1`, the selectivity ratio in data set [1] is more than 36000. The EC50 in data set [2] (setting [7]) was determined as 2.8 nM.
The corresponding values for `Cc1cc(C#N)cc(C)c1Nc1ccc(F)c(Nc2ccc(F)cc2)n1` are 830 and 51 nM.
The corresponding values for `Cc1cc(C)c(Oc2ccc(F)c(Nc3ccc(C#N)cc3)n2)c(C)c1` are 6400 and 8.6 nM.
On to `COC(=O)/C=C/c1cc(C)c(Nc2ccc(F)c(Nc3ccc(C#N)cc3)n2)c(C)c1`, for which the selectivity ratio in data set [1] is 13000. Further, the EC50 in data set [2] (setting [7]) amounted to 4.4 nM.
The corresponding values for `COC(=O)/C=C/c1cc(C)c(Nc2ccc(F)c(Nc3ccc(Cl)cc3)n2)c(C)c1` are 950 and 53 nM.
In the case of `Cc1cc(C#N)cc(C)c1Nc1ccc(F)c(Nc2ccc(C#N)cc2)n1`, the selectivity ratio in data set [1] was 7100. The EC50 in data set [3] is 91 nM; in data set [5], more than 10000 nM; in data set [2] (setting [7]), 4.7 nM.
Consider `Cc1cc(C#N)cc(C)c1Nc1cccc(Nc2ccc(C#N)cc2)n1`, for which the selectivity ratio in data set [1] is 930. For the same compound, the EC50 in data set [3] came out at 1500 nM; in data set [5], 6600 nM; in data set [2] (setting [7]), 25 nM.
`Cc1cc(/C=C/C#N)cc(F)c1Nc1ccc(F)c(Nc2ccc(C#N)cc2)n1`: in data set [1], the selectivity ratio is more than 100000. In addition, the EC50 in data set [3] was 25 nM; in data set [4], 36 nM; in data set [5] it was 272 nM; in data set [2] (setting [7]) it was 1 nM; in data set [6] it was more than 1000 nM.
`COC(=O)/C=C/c1cc(C)c(Nc2ccc(F)c(Nc3ccc(F)cc3)n2)c(C)c1`: in data set [1], the selectivity ratio is 610. For the same compound, the EC50 in data set [2] (setting [7]) was 84 nM.
`Cc1cc(/C=C/C#N)cc(C)c1Nc1ccc(F)c(Nc2ccc(/C=C/C#N)cc2)n1`: the selectivity ratio in data set [1] was 19000. In data set [2] (setting [7]), the EC50 turned out to be 4.6 nM.
As for `Cc1cc(C#N)cc(C)c1Nc1ccc(F)c(Nc2ccc(Cl)cc2)n1`, the selectivity ratio in data set [1] is 2000. Besides, in data set [2] (setting [7]), the EC50 came out at 15 nM.
The corresponding values for `COC(=O)c1ccc(Nc2nc(Nc3c(C)cc(/C=C/C#N)cc3C)ccc2F)cc1` are 2100 and 23 nM.
For the compound `Cc1cc(C)c(Nc2ccc(F)c(Nc3ccc(C#N)cc3)n2)c(C)c1`, the selectivity ratio in data set [1] came to 2000. Further, the EC50 in data set [3] was 130 nM; in data set [5] it was more than 10000 nM; in data set [2] (setting [7]) it was 8.3 nM.
With `Cc1cc(/C=C/C#N)ccc1Nc1ccc(F)c(Nc2ccc(F)cc2)n1`, in data set [1], the selectivity ratio was 210. Moreover, the EC50 in data set [2] (setting [7]) is 400 nM.
Take `Cc1cc(C#N)cc(F)c1Nc1ccc(F)c(Nc2ccc(C#N)cc2)n1`: in data set [1], the selectivity ratio is 4600. Besides, the EC50 in data set [2] (setting [7]) worked out at 8.8 nM.
For `Cc1cc(C)c(Nc2cccc(Nc3ccc(C#N)cc3)n2)c(C)c1`, in that order: 1400 and 30 nM.
The corresponding values for `Cc1cc(/C=C/C#N)ccc1Nc1ccc(F)c(Nc2ccc(Cl)cc2)n1` are 380 and 63 nM.
For `N#C/C=C/c1cc(F)c(Nc2ccc(F)c(Nc3ccc(C#N)cc3)n2)c(F)c1` (mixture of isomers), in that order: 4600 and 3.3 nM.
As for `Cc1cc(/C=C/C#N)cc(C)c1Nc1ccc(F)c(Nc2ccc(F)cc2)n1` (mixture of isomers), the selectivity ratio in data set [1] was 8100. In data set [2] (setting [7]), the concentration giving a half-maximal response (EC50) turned out to be 6.2 nM.
Consider `Cc1cc(/C=C/C#N)cc(C)c1Nc1ccc(F)c(Nc2ccc(Cl)cc2)n1` (mixture of isomers), for which, in data set [1], the selectivity ratio was 6600. The EC50 in data set [2] (setting [7]) was 6.3 nM.
For `Cc1cc(/C=C/C#N)ccc1Nc1ccc(F)c(Nc2ccc(C#N)cc2)n1` (mixture of isomers), in that order: 24000 and 11 nM.
The corresponding values for `Cc1cc(/C=C/C#N)cc(C)c1Nc1ccc(F)c(Nc2ccc(C#N)cc2)c1` (mixture of isomers) are 7400 and 4.5 nM.
On to `Cc1cc(/C=C/C#N)cc(F)c1Nc1ccc(F)c(Nc2ccc(C#N)cc2)c1` (mixture of isomers), for which, in data set [1], the selectivity ratio was 6100. Further, the EC50 in data set [2] (setting [7]) came out at 11 nM.
As for `Cc1cc(/C=C/C#N)cc(C)c1Nc1cccc(Nc2ccc(C#N)cc2)n1` (mixture of isomers), in data set [1], the selectivity ratio was determined as 11000. Moreover, the EC50 in data set [3] is 91 nM; in data set [5], more than 1000 nM; in data set [2] (setting [7]), 3.5 nM.
For `Cc1cc(/C=C/C#N)cc(C)c1Nc1ncc(F)c(Nc2ccc(C#N)cc2)n1` (mixture of isomers), the selectivity ratio in data set [1] is more than 42000. The EC50 in data set [2] (setting [7]) came to 0.9 nM.
For `Cc1cc(/C=C/C#N)ccc1Nc1ccc(F)c(Nc2ccc(C#N)cc2)c1` (mixture of isomers), in that order: 89 and 58 nM.
For `Cc1cc(/C=C/C#N)cc(F)c1Nc1cccc(Nc2ccc(C#N)cc2)n1` (mixture of isomers), the selectivity ratio in data set [1] amounted to 5500. Besides, the EC50 in data set [3] came out at 255 nM; in data set [5] it was 1100 nM; in data set [2] (setting [7]) it was 5.5 nM.
For the compound `N#C/C=C/c1ccc(Nc2ccc(F)c(Nc3ccc(C#N)cc3)n2)cc1` (mixture of isomers), the selectivity ratio in data set [1] turned out to be 14. Also, the EC50 in data set [2] (setting [7]) turned out to be 480 nM.
For the compound `Cc1cc(C)c(Nc2ccnc(Nc3ccc(C#N)cc3)n2)c(C)c1` [DAPIVIRINE], in data set [1], the selectivity ratio amounted to 2000. Also, the EC50 in data set [3] is 11 nM; in data set [4], 2.8 nM; in data set [5], more than 1000 nM; in data set [2] (setting [7]), 1.4 nM; in data set [6] it was 92 nM.
In the case of `Cc1cc(/C=C/C#N)cc(C)c1Nc1ccnc(Nc2ccc(C#N)cc2)n1` [RILPIVIRINE], the selectivity ratio in data set [1] worked out at 10700. Also, the EC50 in data set [3] worked out at 2.5 nM; in data set [4], 0.7 nM; in data set [5], 3.6 nM; in data set [2] (setting [7]) it was 0.72 nM; in data set [6], 3.1 nM.

The record behind these values is ChEMBL document CHEMBL3785072, “2,6-Di(arylamino)-3-fluoropyridine Derivatives as HIV Non-Nucleoside Reverse Transcriptase Inhibitors” (J Med Chem, 2016).
